Measured values: the M2OR odorant receptor database

Key:
Conditions in all cases: stereoisomer not certain
OR10H3 (Homo sapiens) = OR10H3 (Homo sapiens) (UniProt O60404)
How it was run: (§1)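 Assay methods differ from source to source, frequently being transient luciferase assays in mammalian cell lines. For each receptor–molecule pair, the label responsive (active) applies when the original authors judged the measured signal statistically different from baseline, and non-responsive (inactive) applies otherwise.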

OR10H4 (Homo sapiens) = OR10H4 (Homo sapiens) (UniProt Q8NGA5)
How it was run: as §1

OR10H5 (Homo sapiens) = OR10H5 (Homo sapiens) (UniProt Q8NGA6)
How it was run: as §1

OR10J3 (Homo sapiens) = OR10J3 (Homo sapiens) (UniProt Q5JRS4)
How it was run: as §1

OR10J4 (Homo sapiens) = OR10J4 (Homo sapiens) (UniProt P0C629)
How it was run: as §1

OR10J5 (Homo sapiens) = target: T1, OR10J5 (Homo sapiens) (UniProt Q8NHC4)
T1 sequence (whole entry): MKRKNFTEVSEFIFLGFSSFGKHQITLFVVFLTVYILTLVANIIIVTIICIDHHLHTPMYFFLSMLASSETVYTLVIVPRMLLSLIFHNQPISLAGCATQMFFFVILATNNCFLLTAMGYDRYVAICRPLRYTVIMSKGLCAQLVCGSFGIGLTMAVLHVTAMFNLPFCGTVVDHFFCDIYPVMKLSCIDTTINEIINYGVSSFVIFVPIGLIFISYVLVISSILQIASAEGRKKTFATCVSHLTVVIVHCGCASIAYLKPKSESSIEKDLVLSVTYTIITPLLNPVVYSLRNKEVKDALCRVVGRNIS
How it was run: as §1

OR10K1 (Homo sapiens) = OR10K1 (Homo sapiens) (UniProt Q8NGX5)
How it was run: as §1

OR10K2 (Homo sapiens) = OR10K2 (Homo sapiens) (UniProt Q6IF99)
How it was run: as §1

OR10P1 (Homo sapiens) = OR10P1 (Homo sapiens) (UniProt Q8NGE3)
How it was run: as §1

OR10J1 (Homo sapiens) = OR10J1 (Homo sapiens) (UniProt P30954)
How it was run: as §1

Measured: odorant receptor agonist call

Sequence of OR10H5 (Homo sapiens) (Q8NGA6 whole entry): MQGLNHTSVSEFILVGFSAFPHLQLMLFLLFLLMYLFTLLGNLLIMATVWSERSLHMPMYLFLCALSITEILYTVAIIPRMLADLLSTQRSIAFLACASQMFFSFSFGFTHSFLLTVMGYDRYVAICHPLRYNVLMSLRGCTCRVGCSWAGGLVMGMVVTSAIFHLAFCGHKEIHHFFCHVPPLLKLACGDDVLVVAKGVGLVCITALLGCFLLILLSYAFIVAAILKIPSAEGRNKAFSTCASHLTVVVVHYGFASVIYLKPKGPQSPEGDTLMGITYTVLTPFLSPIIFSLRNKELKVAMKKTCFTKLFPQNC
Sequence of OR10H4 (Homo sapiens) (Q8NGA5 whole entry): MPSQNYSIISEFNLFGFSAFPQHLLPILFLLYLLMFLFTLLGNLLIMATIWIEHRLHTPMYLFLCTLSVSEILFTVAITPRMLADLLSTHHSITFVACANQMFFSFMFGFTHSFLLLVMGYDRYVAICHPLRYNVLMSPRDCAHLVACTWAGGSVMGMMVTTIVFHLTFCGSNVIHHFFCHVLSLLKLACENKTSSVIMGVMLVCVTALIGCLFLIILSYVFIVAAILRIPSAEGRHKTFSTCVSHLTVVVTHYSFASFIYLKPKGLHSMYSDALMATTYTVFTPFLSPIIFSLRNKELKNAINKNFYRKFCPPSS
Sequence of OR10K1 (Homo sapiens) (Q8NGX5 whole entry): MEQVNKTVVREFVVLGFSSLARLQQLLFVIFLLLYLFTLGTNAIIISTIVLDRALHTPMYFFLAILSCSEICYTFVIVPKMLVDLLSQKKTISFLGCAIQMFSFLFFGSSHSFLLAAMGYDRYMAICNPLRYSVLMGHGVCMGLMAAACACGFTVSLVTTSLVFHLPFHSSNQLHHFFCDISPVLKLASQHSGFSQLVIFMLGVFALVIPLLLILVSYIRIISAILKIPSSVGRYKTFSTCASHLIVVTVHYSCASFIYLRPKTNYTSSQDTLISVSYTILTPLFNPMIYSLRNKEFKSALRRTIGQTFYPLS
Sequence of OR10J3 (Homo sapiens) (Q5JRS4 whole entry): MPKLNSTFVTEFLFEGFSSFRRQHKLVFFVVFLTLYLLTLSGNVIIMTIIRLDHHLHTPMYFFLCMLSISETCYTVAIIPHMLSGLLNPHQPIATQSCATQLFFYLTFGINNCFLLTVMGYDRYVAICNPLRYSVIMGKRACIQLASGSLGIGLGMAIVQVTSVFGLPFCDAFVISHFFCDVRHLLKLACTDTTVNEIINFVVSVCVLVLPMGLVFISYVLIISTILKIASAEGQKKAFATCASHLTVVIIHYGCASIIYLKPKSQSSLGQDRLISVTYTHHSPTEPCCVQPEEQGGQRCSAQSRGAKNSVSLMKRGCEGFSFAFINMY
Sequence of OR10P1 (Homo sapiens) (Q8NGE3 whole entry): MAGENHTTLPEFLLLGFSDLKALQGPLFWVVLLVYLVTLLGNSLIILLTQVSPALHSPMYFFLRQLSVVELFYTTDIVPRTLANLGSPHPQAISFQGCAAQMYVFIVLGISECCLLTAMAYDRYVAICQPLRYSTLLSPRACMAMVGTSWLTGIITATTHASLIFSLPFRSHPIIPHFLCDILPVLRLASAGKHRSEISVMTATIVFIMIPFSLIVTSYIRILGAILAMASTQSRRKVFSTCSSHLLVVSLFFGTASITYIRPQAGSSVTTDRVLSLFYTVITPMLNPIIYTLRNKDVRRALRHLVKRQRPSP
Sequence of OR10H3 (Homo sapiens) (O60404 whole entry): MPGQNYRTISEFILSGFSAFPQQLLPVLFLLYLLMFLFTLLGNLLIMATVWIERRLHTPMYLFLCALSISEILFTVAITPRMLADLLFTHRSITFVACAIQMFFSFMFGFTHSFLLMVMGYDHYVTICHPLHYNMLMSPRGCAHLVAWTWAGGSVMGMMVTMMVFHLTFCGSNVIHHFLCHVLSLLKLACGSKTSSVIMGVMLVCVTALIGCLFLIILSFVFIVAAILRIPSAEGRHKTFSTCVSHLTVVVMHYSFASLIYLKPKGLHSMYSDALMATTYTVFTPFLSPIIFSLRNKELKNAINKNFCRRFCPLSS
Sequence of OR10J1 (Homo sapiens) (P30954 whole entry): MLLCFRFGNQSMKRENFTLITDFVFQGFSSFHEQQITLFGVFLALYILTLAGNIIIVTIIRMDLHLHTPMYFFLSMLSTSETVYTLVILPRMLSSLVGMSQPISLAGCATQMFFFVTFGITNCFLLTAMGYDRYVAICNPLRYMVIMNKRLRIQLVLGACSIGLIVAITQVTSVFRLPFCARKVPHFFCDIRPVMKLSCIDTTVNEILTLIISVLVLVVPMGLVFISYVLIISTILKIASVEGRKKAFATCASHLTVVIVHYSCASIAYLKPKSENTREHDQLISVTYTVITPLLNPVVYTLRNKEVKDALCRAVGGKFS
Sequence of OR10J4 (Homo sapiens) (P0C629 whole entry F198I): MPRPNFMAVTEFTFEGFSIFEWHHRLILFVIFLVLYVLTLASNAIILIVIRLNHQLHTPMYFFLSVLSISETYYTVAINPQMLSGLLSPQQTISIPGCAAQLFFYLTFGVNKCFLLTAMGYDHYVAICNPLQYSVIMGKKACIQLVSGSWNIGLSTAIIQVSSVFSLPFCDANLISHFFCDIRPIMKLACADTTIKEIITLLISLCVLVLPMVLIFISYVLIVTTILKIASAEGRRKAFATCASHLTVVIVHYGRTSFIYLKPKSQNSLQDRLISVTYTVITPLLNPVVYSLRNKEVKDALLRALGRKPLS
Sequence of OR10K2 (Homo sapiens) (Q6IF99 whole entry): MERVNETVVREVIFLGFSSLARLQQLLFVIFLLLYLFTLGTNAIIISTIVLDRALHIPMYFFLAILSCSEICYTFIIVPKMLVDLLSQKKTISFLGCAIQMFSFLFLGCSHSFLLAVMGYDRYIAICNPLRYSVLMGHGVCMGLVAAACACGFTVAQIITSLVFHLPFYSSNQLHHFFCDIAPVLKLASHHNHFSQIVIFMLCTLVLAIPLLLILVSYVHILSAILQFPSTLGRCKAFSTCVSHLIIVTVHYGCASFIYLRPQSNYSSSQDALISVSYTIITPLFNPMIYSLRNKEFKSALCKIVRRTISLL

Cc1c([N+](=O)[O-])c(C)c([N+](=O)[O-])c(C(C)(C)C)c1[N+](=O)[O-]
not listed: OR10J1 (Homo sapiens)
inactive: all other assays above

CCC1CCC(=O)O1 (stereo not given)
inactive: OR10J5 (Homo sapiens)

O=c1cc(O)c2ccccc2o1
inactive: OR10J5 (Homo sapiens)

C=CCc1ccccc1
inactive: OR10J5 (Homo sapiens)

C=CCOC(=O)Cc1ccccc1
not listed: OR10J4 (Homo sapiens) | OR10K2 (Homo sapiens)
inactive: all other assays above
